# Data published in ChEMBL document CHEMBL1145104, “Discovery of a long-chain carbamoyl aminocarnitine derivative, a reversible carnitine palmitoyltransferase inhibitor with antiketotic and antidiabetic activity” (J Med Chem, 2003).
# Tests used:
# Mus musculus [1] = experiment: Percent increase in the liver triglycerides content of mice treated with 50 mg/kg of compound orally for 45 days; details: route oral
# Mus musculus [2] = experiment: Percent decrease in the serum fructosamine level of mice treated with 50 mg/kg of compound orally for 45 days; assay type: functional; details: route oral
# Procedure, shortened: (§1)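 Male C57BL/KsJ-db/db mice, 8 weeks old, n=8 per group. Dosed orally at 50 mg/kg or an equimolar dose, twice daily for 45 days; controls got 0.5% carboxymethylcellulose vehicle at 10 mL/kg. Sampled 9 h after the last dose, after a 9 h fast. Percent change was calculated against untreated db/db controls.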
# Mus musculus [3] = experiment: Percent increase of free fatty acids level in serum of mice treated with 50 mg/kg of compound orally for 45 days; details: route oral
# [4] = target: T1, Carnitine O-palmitoyltransferase 1, liver isoform (Rattus norvegicus, UniProt P32198); experiment: Inhibition of [14C]palmitoyl-CoA and carnitine binding to carnitine palmitoyltransferase I from rat liver mitochondria
# T1 sequence (P32198 whole entry): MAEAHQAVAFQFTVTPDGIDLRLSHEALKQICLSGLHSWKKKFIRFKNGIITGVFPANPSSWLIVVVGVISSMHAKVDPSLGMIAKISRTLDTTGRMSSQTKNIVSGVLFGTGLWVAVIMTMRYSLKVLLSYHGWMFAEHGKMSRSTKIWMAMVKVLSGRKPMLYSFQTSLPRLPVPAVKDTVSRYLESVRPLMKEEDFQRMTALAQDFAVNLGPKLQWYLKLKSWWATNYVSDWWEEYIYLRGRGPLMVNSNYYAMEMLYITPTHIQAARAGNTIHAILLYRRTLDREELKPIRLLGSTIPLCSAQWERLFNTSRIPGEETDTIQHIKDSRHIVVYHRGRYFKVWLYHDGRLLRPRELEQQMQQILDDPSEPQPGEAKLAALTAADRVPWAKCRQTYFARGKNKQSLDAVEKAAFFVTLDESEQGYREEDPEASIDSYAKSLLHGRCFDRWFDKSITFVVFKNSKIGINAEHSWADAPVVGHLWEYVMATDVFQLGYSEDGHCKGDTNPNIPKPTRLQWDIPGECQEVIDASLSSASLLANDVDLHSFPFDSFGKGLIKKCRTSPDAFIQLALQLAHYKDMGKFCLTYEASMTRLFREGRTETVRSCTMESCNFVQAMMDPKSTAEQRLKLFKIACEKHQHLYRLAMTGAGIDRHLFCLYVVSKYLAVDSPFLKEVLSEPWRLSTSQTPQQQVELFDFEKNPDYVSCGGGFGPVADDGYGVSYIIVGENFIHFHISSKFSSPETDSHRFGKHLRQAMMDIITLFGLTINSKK
# Procedure, shortened: (§2)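 Intact mitochondria freshly isolated from the livers of fed male Sprague-Dawley rats, suspended in buffer with 225 mM sucrose. Assay medium at pH 7.5 with [14C]palmitoyl-CoA and L-carnitine, and inhibitor at 0–3 mM. Run 1 min at 37 °C; radiolabelled palmitoylcarnitine formation was measured. IC50 was taken from the inhibition curve; mean of two determinations in triplicate.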
# [5] = target: T2, Carnitine O-palmitoyltransferase 1, muscle isoform (Rattus norvegicus, UniProt Q63704); experiment: In vitro inhibition of [14C]palmitoyl-CoA and carnitine binding to carnitine palmitoyltransferase I of rat heart mitochondria
# T2 sequence (Q63704 whole entry): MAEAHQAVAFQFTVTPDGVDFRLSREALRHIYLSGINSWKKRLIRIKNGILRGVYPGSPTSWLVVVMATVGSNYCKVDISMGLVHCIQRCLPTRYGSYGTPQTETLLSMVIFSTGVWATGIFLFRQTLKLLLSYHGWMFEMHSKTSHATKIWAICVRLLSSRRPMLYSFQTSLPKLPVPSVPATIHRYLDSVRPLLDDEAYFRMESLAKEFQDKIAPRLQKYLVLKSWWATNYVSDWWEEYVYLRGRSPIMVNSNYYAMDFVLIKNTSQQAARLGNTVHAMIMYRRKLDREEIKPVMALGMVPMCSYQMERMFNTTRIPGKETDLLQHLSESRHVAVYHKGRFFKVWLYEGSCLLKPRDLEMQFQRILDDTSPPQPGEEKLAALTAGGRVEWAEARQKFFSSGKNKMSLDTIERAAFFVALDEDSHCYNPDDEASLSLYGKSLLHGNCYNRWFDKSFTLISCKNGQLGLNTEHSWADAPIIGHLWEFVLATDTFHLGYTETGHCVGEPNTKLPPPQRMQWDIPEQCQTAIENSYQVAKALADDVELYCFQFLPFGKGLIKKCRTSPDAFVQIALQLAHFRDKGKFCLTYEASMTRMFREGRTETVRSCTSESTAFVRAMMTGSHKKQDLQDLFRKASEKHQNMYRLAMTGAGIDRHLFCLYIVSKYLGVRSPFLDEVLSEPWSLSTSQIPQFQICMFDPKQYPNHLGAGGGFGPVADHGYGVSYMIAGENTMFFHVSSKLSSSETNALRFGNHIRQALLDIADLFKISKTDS
# Procedure, shortened: as §2, with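 “hearts” for “livers”, “75” for “225”, “[14C]palmitoyl incorporated into carnitine” for “radiolabelled palmitoylcarnitine formation”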
# Rattus norvegicus [6] = species on record: Rattus norvegicus; experiment: Effective dose of compound that reduces serum beta-hydroxybutyrate levels in rats
# [7] = target: T1, Carnitine O-palmitoyltransferase 1, liver isoform; experiment: Inhibition of rat liver carnitine palmitoyltransferase I; details: read-out: Ki app
# Procedure, shortened: as §2
# Mus musculus [8] = experiment: Percent decrease in the liver glycogen level of mice treated with 50 mg/kg of compound orally for 45 days; assay type: functional; details: route oral
# Procedure, shortened: as §1
# Mus musculus [9] = experiment: Percent decrease in the serum glucose level of mice treated with 50 mg/kg of compound orally for 45 days; assay type: functional; details: route oral
# Procedure, shortened: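 Oral dosing of male C57BL/KsJ-db/db mice (8 weeks old, n=8) at 50 mg/kg or an equimolar dose, twice daily for 45 days; vehicle was 0.5% carboxymethylcellulose. Serum was collected 9 h after the last dose, after a 9 h fast. Glucose was measured with an autoanalyzer kit; percent reduction was calculated against untreated db/db controls; Student's t test.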
# Mus musculus [10] = experiment: Level of glucose in […] mice serum after treating with 50 mg/kg of compound orally for 45 days (originally-673.9+/-44.09 mg/dL); assay type: functional; details: route oral
# Mus musculus [11] = experiment: Level of fructosamine in […] mice serum after treating with 50 mg/kg of compound orally for 45 days (originally-4.80+/-0.17 mmol/L); assay type: functional; details: route oral
# Rattus norvegicus [12] = species on record: Rattus norvegicus; experiment: Percent decrease of oleoylcarnitine levels in isolated rat hepatocytes at 3 mM compound concentration; No variation
SMILES,IC50 [4] [µM],IC50 [5] [µM],other results
CCCCCCCCCCCCCCNC(=O)N[C@@H](CC(=O)[O-])C[N+](C)(C)C,1.1,43.4,Increase (Mus musculus [1]): 38%; Decrease (Mus musculus [2]): -30%; Increase (Mus musculus [3]): 20%; ED50 (Rattus norvegicus [6]): 14.5 mg/kg; Ki [7]: 0.36 µM; Decrease (Mus musculus [8]): -25%; Decrease (Mus musculus [9]): -25%; Level in serum (Mus musculus [10]): 202.6 mg/dL; Level in serum (Mus musculus [11]): 3.37 mM l-1; Decrease (Rattus norvegicus [12]): No variation
CCCCCCCCCCCCS(=O)(=O)N[C@@H](CC(=O)[O-])C[N+](C)(C)C,0.7,3.4,–
CCCCCCCCCCCCNC(=O)N[C@@H](CC(=O)[O-])C[N+](C)(C)C,1.8,> 120,–
CCCCCCCCCCCCS(=O)(=O)N[C@H](CC(=O)[O-])C[N+](C)(C)C,6,> 10,–
CCCCCCCCCCCNC(=O)N[C@@H](CC(=O)[O-])C[N+](C)(C)C,–,118,–
CCCCCCCCCNC(=O)N[C@@H](CC(=O)[O-])C[N+](C)(C)C,31.3,46.2,–
CCCCCCCCOC(=O)N[C@@H](CC(=O)[O-])C[N+](C)(C)C,9.5,80.1,–
CCCCCCCCCCCCCCNC(=O)N[C@H](CC(=O)[O-])C[N+](C)(C)C [TEGLICAR],58.8,167,–
CCCCCCCCCNC(=O)N[C@H](CC(=O)[O-])C[N+](C)(C)C,> 300,> 300,–
CCCCCCCCOC(=O)N[C@H](CC(=O)[O-])C[N+](C)(C)C,> 300,> 300,–
CCCCCCCNC(=O)N[C@@H](CC(=O)[O-])C[N+](C)(C)C,43.6,> 300,–
